Reference: ChEMBL document CHEMBL4049426, “Identification of the Clinical Candidate (R)-(1-(4-Fluorophenyl)-6-((1-methyl-1H-pyrazol-4-yl)sulfonyl)-4,4a,5,6,7,8-hexahydro-1H-pyrazolo[3,4-g]isoquinolin-4a-yl)(4-(trifluoromethyl)pyridin-2-yl)methanone (CORT125134): A Selective Glucocorticoid Receptor (GR) Antagonist” (J Med Chem, 2017)
pKi: −log10 of the molar value.

What was measured:
[1] = Cmax in Sprague-Dawley CD-1 rat plasma at 5 mg/kg, po administered through gavage measured up to 24 hrs by LC/MS analysis; assay type: ADME, organism-based; parameters: dose 5 mg/kg, route oral
Method in brief: (§1)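 Jugular-catheterized male Sprague Dawley CD-1 rats (220-250g). Oral arm: five rats, 5mg/kg gavage, 1mg/mL in DMSO:0.5% methylcellulose 10:90, 5mL/kg, sampled pre-dose and 0.25-24 h. i.v. arm: three rats, 1mg/kg, 0.5mg/mL in DMSO:PEG400:propylene glycol 10:45:45, sampled pre-dose and 0.08-24 h. Plasma by LC/MS.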

Glucocorticoid receptor = molecular target: T1, Glucocorticoid receptor (Rattus norvegicus, UniProt P06536); assay: (§2) Antagonist activity at rat glucocorticoid receptor in primary hepatocytes assessed as dexamethasone-induced tyrosine amino transferase activity preincubated for 30 mins followed by dexamethasone addition measured after 20 hrs; assay type: cell-based
T1 sequence (P06536 whole entry): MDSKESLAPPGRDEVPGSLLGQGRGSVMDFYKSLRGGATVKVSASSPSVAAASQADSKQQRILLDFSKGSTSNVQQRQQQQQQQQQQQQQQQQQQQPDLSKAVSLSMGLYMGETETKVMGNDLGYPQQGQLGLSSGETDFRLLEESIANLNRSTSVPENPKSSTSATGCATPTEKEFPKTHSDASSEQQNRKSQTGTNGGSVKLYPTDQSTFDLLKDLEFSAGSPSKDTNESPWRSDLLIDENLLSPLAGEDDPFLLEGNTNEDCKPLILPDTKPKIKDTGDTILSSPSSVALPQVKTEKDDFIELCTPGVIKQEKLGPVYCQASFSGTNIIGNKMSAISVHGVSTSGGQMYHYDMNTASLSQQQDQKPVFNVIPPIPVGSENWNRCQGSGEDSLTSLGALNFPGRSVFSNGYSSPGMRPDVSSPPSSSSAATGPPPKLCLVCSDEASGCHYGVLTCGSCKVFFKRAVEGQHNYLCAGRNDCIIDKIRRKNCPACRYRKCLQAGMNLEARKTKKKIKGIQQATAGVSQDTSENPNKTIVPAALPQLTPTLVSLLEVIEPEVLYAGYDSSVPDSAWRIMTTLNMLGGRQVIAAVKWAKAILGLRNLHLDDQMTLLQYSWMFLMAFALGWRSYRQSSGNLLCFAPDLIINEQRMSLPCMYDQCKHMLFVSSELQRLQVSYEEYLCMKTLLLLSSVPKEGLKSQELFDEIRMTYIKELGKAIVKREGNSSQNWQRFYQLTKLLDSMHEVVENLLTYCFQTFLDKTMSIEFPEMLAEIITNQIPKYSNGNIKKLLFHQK

[2] = molecular target: T2, Glucocorticoid receptor (Rattus norvegicus) (UniProt P06536); assay: as §2; assay type: cell-based
T2 sequence (whole entry): T1 sequence (P06536 whole entry)

[3] = molecular target: T3, Glucocorticoid receptor (Homo sapiens) (UniProt P04150); assay: Displacement of fluormone GS Red from human glucocorticoid receptor at 1 uM after 4 hrs by fluorescence polarization assay relative to control
T3 sequence (whole entry): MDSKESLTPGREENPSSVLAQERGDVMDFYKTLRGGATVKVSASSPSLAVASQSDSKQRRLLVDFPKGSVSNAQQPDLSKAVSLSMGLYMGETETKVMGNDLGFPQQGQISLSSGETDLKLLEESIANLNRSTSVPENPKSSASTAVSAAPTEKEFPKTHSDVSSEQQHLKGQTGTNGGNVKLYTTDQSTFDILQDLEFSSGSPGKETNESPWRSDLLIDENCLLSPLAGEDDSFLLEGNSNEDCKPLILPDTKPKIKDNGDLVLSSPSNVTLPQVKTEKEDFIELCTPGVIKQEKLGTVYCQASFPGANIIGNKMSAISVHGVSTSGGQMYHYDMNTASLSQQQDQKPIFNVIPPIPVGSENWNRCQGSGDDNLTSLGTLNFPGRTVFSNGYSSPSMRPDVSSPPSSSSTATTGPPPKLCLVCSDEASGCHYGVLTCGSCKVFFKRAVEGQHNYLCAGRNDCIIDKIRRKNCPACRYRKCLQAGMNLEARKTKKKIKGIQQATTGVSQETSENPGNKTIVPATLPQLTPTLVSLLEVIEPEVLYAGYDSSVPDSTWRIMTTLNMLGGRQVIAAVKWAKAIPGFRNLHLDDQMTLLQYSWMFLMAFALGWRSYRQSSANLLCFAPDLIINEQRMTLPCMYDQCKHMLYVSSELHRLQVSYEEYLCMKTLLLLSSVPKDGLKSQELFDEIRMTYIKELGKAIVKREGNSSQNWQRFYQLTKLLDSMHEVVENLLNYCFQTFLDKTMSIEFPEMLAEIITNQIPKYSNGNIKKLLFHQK

Cytochrome P450 2B6 = molecular target: T4, Cytochrome P450 2B6 (Homo sapiens, UniProt P20813); assay: Induction of CYP2B6 in human hepatocytes; assay type: ADME, cell-based
T4 sequence (P20813 whole entry): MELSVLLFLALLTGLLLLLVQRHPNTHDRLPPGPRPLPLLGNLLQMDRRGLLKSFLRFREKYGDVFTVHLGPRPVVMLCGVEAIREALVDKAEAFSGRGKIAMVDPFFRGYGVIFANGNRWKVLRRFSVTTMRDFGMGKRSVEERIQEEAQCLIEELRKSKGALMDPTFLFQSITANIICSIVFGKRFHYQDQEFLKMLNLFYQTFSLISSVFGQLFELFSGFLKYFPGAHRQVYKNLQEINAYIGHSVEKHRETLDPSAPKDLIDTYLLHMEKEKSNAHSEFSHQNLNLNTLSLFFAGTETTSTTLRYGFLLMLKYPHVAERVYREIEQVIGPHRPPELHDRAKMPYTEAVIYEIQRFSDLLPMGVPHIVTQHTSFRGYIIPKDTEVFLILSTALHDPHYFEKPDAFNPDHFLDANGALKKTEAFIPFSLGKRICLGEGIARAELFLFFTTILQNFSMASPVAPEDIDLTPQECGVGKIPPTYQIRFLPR

[4] = Cmax in monkey plasma at 20 mg/kg, po measured up to 24 hrs by LC/MS analysis; assay type: ADME, organism-based, Macaca mulatta; parameters: dose 20 mg/kg, route oral; conditions: rhesus monkey
Method in brief: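 Monkey i.v./p.o. study: oral 20mg/kg in 10% DMSO, 0.1% Tween 80, 0.5% hydroxypropylmethylcellulose in water; i.v. dose 1mg/kg.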

[5] = AUC in Sprague-Dawley CD-1 rat plasma at 5 mg/kg, po administered through gavage measured up to 24 hrs by LC/MS analysis; assay type: ADME, organism-based; parameters: dose 5 mg/kg, time < 24 hr, route oral; method in brief: as §1

Cn1cc(S(=O)(=O)N2CCC3=Cc4c(cnn4-c4ccc(F)cc4)C[C@]3(C(=O)c3cc(C(F)(F)F)ccn3)C2)cn1 [RELACORILANT]
Cmax [1]: 0.297 µg/mL | pKi (Glucocorticoid receptor): 7.92 | Imax [2]: 54.2% | inhibition [3]: 100% | Activity (Cytochrome P450 2B6): Not Active | Cmax [4]: 1.14 µg/mL | AUC at 24 h [5]: 1.55 µg·h/mL
